The source made the active and inactive calls. The calls are words filed in the database; no cut-off is given here.
Assays:
[1] = molecular target: T1, Amyloid-beta precursor protein (Homo sapiens, UniProt P05067); experiment: Inhibition of self-induced amyloid beta (1 to 42) (unknown origin) aggregation by thioflavin T-based fluorometric assay
How it was run: (§1)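 HFIP-pretreated Aβ42 stock at 500 μM in CH3CN/0.3 mM Na2CO3/250 mM NaOH, diluted to 50 μM in 10 mM phosphate buffer pH 8.0 with 10 mM NaCl. Incubated at 30 °C with or without inhibitor at 50 μM (1:1 ratio); inhibitor blanks included. ThT fluorescence gave % inhibition. IC50 from concentrations giving 20–80% inhibition.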

[2] = molecular target: T2, Glycogen synthase kinase-3 beta (Homo sapiens, UniProt P49841); experiment: Inhibition of GSK3beta (unknown origin) at 50 uM using GSM substrate after 30 mins by Kinase-Glo reagent based luminescence assay relative to control
How it was run: (§2)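 Buffer: 50 mM HEPES, 1 mM EDTA, 1 mM EGTA, 15 mM Mg acetate, pH 7.5. Enzyme 20 ng per well, GSM substrate 25 μM, ATP 1 μM, DMSO ≤1%. Incubated 30 min at 30 °C, then stopped with Kinase-Glo; luminescence read after 10 min. Activity normalised between no-inhibitor and […] total-inhibition controls. Single-point screen at 50 μM; IC50 by linear regression. Mean of two experiments, each in duplicate.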
Target sequence in this assay (P49841 whole entry, looked up): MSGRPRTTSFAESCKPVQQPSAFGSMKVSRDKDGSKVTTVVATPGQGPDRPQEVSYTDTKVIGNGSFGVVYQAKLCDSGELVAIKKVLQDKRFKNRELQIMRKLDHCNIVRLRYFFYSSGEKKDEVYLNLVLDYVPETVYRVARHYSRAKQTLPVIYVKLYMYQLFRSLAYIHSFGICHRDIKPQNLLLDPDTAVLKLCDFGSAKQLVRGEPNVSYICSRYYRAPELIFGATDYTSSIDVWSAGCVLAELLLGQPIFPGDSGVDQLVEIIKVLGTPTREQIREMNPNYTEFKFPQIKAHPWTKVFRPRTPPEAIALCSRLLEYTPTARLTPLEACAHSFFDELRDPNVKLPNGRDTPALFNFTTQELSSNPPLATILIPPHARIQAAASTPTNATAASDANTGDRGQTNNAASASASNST

[3] = Antioxidant activity assessed as inhibition rate constant for auto-oxidation of cumene initiated by AIMN in PhCl at 30 degC; assay type: functional
How it was run: (§3)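 Oxygen-uptake measurement in a two-channel differential pressure apparatus. Air-saturated cumene (3.6 M) in chlorobenzene (1:1 v/v) with AIBN 0.05 M as thermal initiator, equilibrated against a reference solution holding excess 2,2,5,7,8-pentamethyl-6-chromanol. Antioxidant injected once O2 consumption was constant. k_inh fitted from the uninhibited and inhibited O2-consumption slopes.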

[4] = molecular target: T1, Amyloid-beta precursor protein; experiment: Inhibition of self-induced amyloid beta (1 to 42) (unknown origin) aggregation at 50 uM by thioflavin T-based fluorometric assay relative to control; how it was run: as §1
[5] = Passive permeability of the compound at 100 uM after 6 hrs by PAMPA
[6] = molecular target: T3, Protein-glutamine gamma-glutamyltransferase (Homo sapiens, UniProt P21980); experiment: Inhibition recombinant human TG2 using N-CbzGlu(gamma-p-nitrophenylester)Gly as substrate after 10 mins
T3 sequence (P21980 whole entry): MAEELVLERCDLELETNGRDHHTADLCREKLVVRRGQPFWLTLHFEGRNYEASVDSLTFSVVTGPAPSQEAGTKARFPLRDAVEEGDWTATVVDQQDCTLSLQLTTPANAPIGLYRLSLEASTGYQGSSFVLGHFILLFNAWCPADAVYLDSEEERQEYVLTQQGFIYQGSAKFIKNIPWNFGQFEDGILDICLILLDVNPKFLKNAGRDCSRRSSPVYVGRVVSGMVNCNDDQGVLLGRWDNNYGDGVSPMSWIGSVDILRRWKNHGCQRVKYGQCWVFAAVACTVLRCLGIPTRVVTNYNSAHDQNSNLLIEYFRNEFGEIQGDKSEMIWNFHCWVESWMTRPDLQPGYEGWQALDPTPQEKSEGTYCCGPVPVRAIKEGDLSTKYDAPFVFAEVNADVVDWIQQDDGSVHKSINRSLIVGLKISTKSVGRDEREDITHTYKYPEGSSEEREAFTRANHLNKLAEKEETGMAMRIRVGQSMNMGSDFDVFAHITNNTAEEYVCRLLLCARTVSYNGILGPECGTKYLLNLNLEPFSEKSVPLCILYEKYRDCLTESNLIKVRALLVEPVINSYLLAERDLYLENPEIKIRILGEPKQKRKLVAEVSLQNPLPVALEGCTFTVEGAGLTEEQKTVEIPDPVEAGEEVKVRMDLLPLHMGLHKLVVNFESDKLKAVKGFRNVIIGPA

[7] = Antioxidant activity assessed as inhibition of auto-oxidation of cumene initiated by AIMN in PhCl at 30 degC relative to ethyl ferulate; assay type: functional; details: for inhibition: dose or concentration not given here; how it was run: as §3
[8] = Metal chelating activity assessed as compound-Cu2+ complex formation at 7.5 uM by UV-Visible differential spectroscopic method
How it was run: (§4)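 Stock solutions: 1 mM ligand and 1 mM CuCl2 in methanol, N2-purged. Fixed ligand (5–15 μM) titrated with CuCl2 up to 3 equivalents, deoxygenated, scanned 200–600 nm at room temperature in a 10 mm quartz cuvette against methanol. Ligand-only and metal-only spectra subtracted to give differential spectra, followed at 460 and 374 nm.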

[9] = molecular target: T2, Glycogen synthase kinase-3 beta; experiment: Inhibition of GSK3beta (unknown origin) using GSM substrate after 30 mins by Kinase-Glo reagent based luminescence assay; how it was run: as §2
Target sequence in this assay (P49841 whole entry): as the sequence (P49841 whole entry, looked up) above

[10] = Antioxidant activity assessed as inhibition of auto-oxidation of cumene initiated by AIMN in PhCl at 30 degC relative to caffeic acid; assay type: functional; how it was run: as §3
[11] = molecular target: T1, Amyloid-beta precursor protein; experiment: Inhibition of self-induced amyloid beta (1 to 42) (unknown origin) aggregation by thioflavin T-based fluorometric assay relative to control; details: concentration not given here; how it was run: as §1
Cortical neurone [12] = experiment: Neuroprotective activity against glutamate-induced oxidative stress in Sprague-Dawley rat primary cortical neurons assessed as reduction in cell death at 12.5 to 50 uM after 24 hrs by MTT assay; assay type: functional, cell-based; details: prague-Dawley
How it was run: (§5)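 Immature E17 primary cortical neurons plated at 10^6 cells/ml. At DIV1, rinsed and given increasing compound concentrations, with or without 5 mM glutamate added at the same time. Viability by MTT after 24 h, across three neuronal preparations. Two-way ANOVA with Bonferroni post hoc test.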

[13] = molecular target: Luciferin 4-monooxygenase (Photinus pyralis) (UniProt P08659); experiment: Inhibition of firefly luciferase activity up to 3 mM after 30 mins by luminescence assay
Chain of Luciferin 4-monooxygenase (Photinus pyralis) (P08659 whole entry): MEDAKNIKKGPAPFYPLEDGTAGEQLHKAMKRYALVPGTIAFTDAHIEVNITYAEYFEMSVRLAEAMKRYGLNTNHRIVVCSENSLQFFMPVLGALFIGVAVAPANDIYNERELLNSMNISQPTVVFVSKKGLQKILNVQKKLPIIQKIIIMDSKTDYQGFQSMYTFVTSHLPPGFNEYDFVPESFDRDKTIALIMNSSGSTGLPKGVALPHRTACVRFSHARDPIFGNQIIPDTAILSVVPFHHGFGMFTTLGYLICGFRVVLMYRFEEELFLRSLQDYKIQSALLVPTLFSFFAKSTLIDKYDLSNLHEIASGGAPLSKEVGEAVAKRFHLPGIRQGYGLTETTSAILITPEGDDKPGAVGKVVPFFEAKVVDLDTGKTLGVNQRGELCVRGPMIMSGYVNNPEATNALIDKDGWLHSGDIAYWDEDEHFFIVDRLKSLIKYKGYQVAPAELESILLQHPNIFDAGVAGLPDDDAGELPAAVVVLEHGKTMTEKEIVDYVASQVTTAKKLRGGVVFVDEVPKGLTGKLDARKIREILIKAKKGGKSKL
How it was run: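 Luciferase interference check: the Kinase-Glo luminescence read-out was run without GSK-3β, with compound up to 3 mM.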

Cortical neurone [14] = experiment: Cytotoxicity against Sprague-Dawley rat primary cortical neurons assessed as reduction in cell viability up to 50 uM after 24 hrs by MTT assay; assay type: cell-based; how it was run: as §5
[15] = Metal chelating activity assessed as compound-Cu2+ complex formation at 7.5 uM in presence of 0.5 to 2 equiv of Cu2+ by UV-Visible differential spectroscopic method; how it was run: as §4
[16] = Antioxidant activity in pH 7.4 phosphate buffer assessed as inhibition rate constant for auto-oxidation of THF initiated by AAPH at 30 degC
[17] = Pro-oxidant activity in water assessed as auto-oxidation initiated by Cu+/Cu2+ couple in presence of H2O2; assay type: toxicity; details: buffer

T1 sequence (P05067 whole entry): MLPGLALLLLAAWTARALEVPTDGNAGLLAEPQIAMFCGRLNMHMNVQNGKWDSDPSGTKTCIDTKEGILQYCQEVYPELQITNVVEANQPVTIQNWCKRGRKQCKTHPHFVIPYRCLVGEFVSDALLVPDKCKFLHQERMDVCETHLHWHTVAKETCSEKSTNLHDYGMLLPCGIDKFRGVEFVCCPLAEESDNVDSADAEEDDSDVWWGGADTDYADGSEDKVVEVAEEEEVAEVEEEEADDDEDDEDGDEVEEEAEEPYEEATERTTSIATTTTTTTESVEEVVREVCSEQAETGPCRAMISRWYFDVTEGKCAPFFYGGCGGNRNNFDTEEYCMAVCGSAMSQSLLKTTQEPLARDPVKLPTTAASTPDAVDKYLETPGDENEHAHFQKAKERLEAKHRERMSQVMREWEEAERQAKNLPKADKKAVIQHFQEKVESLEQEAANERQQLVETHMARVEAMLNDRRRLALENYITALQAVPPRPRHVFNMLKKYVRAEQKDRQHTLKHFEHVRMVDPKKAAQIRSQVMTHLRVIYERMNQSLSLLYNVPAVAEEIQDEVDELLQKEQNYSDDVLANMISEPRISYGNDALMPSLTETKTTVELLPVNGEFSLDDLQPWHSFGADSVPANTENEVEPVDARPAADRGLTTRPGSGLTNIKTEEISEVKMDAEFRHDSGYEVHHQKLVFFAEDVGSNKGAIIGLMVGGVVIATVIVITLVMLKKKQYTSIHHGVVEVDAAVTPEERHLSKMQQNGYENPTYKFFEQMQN

Row | SMILES | IC50 [1] | inhibition [2] | K [3] | inhibition [4] | IC50 [6] | further results
1 | COc1cc(/C=C/C(=O)O)ccc1O [FERULATE] | > 100 µM | – | – | – | – | –
2 | CCOC(=O)/C=C/c1ccc(O)c(OC)c1 | – | 21.4% | 4.6 ×10³ /M/s | – | – | –
3 | O=C(/C=C/c1cccc(O)c1)c1cccnc1 | – | 43.5% | 1.5 ×10³ /M/s | 5.8% | 266 µM | Papp at 6 h, 100 µM [5]: 6.5 ×10⁻⁶ cm/s
4 | O=C(O)/C=C/c1ccc(O)c(O)c1 | – | – | 2.9 ×10⁵ /M/s | – | – | –
5 | C=CCSC(=O)/C=C/c1ccc(O)c(O)c1 | 12.5 µM | – | – | – | – | –
6 | OCCc1ccc(O)c(O)c1 | – | – | 8 ×10⁵ /M/s | – | – | –
7 | O=c1c(O)c(-c2ccc(O)c(O)c2)oc2cc(O)cc(O)c12 | – | – | 5 ×10⁵ /M/s | – | – | –
8 | O=C(O)/C=C/c1cccc(O)c1 | > 100 µM | – | – | – | – | –
9 | CCOc1cc(/C=C/C(=O)c2cccnc2)ccc1O | – | 39.5% | 6.1 ×10³ /M/s | 18.8% | 484 µM | inhibition [7]: 33%
10 | O=C(/C=C/c1ccc(O)cc1)c1cccnc1 | – | 25.2% | 5.7 ×10³ /M/s | 21.5% | > 2000 µM | –
11 | O=C(/C=C/c1ccc(O)c(O)c1)c1cccnc1 | 9 µM | 100% | 6.8 ×10⁵ /M/s | 91.5% | 1000 µM | Activity [8]: Active; IC50 [9]: 24.4 µM; Papp at 6 h, 100 µM [5]: 5.5 ×10⁻⁶ cm/s; fold change (FC) [10]: > 2; inhibition [11]: 20 to 80%; Activity (Cortical neurone [12]): Active; inhibition [13]: inactive; fold change (FC) [7]: 150; Activity (Cortical neurone [14]): Non-Toxic; Activity [15]: Active; K [16]: 3.2 ×10⁵ /M/s; Activity [17]: Not Active
12 | COc1cc(/C=C/C(=O)c2cccnc2)ccc1O | – | 37.2% | 7.1 ×10³ /M/s | 17.5% | 688 µM | Papp at 6 h, 100 µM [5]: 9.9 ×10⁻⁶ cm/s; inhibition [7]: 54%
